{
  "source": "ChEMBL document CHEMBL4364297",
  "about": "“Probing the Ligand-Binding Pocket of BTN3A1” (J Med Chem, 2019)",
  "key": {"[1]": {"biological_target": "T1, Butyrophilin subfamily 3 member A1 (Homo sapiens, UniProt O00481)", "test": "Activation of BTN3A1 in human PBMC-derived Vgamma9/Vdelta2 T cells assessed as induction of IL2-stimulated IFNgamma production measured after 48 hrs by ELISA"}, "[2]": {"biological_target": "T1, Butyrophilin subfamily 3 member A1", "test": "Displacement of GDP-BODIPY from C-terminal 6His-tagged BTN3A1 full […] domain (unknown origin) expressed in Escherichia coli BL21 (DE) measured after 60 mins by fluorescence polarization assay"}, "[3]": {"biological_target": "T1, Butyrophilin subfamily 3 member A1", "test": "Displacement of GDP-BODIPY from C-terminal 6His-tagged BTN3A1 B30.2 domain (unknown origin) expressed in Escherichia coli BL21 (DE) measured after 60 mins by fluorescence polarization assay"}, "[4]": {"biological_target": "Butyrophilin subfamily 3 member A1 (Homo sapiens, UniProt O00481, R448A)", "sequence (O00481 30-513 R448A limits assumed)": "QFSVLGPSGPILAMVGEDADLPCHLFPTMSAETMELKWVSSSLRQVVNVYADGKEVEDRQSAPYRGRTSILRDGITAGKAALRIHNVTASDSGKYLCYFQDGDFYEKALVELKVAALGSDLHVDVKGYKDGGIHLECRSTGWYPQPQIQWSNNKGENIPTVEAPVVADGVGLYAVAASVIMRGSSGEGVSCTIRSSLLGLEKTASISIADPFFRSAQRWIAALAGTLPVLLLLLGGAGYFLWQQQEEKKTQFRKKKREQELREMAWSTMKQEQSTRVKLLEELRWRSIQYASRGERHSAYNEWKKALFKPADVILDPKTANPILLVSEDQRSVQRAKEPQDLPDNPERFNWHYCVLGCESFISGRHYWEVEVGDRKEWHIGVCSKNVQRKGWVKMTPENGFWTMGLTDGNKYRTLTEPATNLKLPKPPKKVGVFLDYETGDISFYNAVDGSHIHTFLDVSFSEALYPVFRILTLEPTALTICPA", "test": "Displacement of GDP-BODIPY from C-terminal 6His-tagged BTN3A1 R448A mutant (unknown origin) expressed in Escherichia coli BL21 (DE) measured after 60 mins by fluorescence polarization assay"}, "[5]": {"biological_target": "Butyrophilin subfamily 3 member A1 (Homo sapiens, UniProt O00481, R442A)", "sequence (O00481 30-513 R442A limits assumed)": "as the sequence (O00481 30-513 R448A limits assumed) above, with R413A, A419R counted along it", "test": "Displacement of GDP-BODIPY from C-terminal 6His-tagged BTN3A1 R442A mutant (unknown origin) expressed in Escherichia coli BL21 (DE) measured after 60 mins by fluorescence polarization assay"}, "[6]": {"biological_target": "Butyrophilin subfamily 3 member A1 (Homo sapiens, UniProt O00481, M424A)", "sequence (O00481 30-513 M424A limits assumed)": "as the sequence (O00481 30-513 R448A limits assumed) above, with M395A, A419R counted along it", "test": "Displacement of GDP-BODIPY from C-terminal 6His-tagged BTN3A1 M424A mutant (unknown origin) expressed in Escherichia coli BL21 (DE) measured after 60 mins by fluorescence polarization assay", "procedure,_shortened": "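GDP-BODIPY probe (750 nM final) was incubated with 10 μM mutant BTN3A1 full intracellular domain in 100 mM NaCl, 50 mM Tris, 5 mM β-mercaptoethanol, pH 7.5. Test ligand was added at varying concentrations, and plates were kept 60 min in the dark. FP was read at 485/535 nm in triplicate, with at least 3 independent experiments. Probe in buffer served as the negative control and probe with protein as the positive control. IC50 was obtained by 4-parameter nonlinear regression.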"}, "[7]": {"biological_target": "Butyrophilin subfamily 3 member A1 (Homo sapiens, UniProt O00481, W421A)", "sequence (O00481 30-513 W421A limits assumed)": "as the sequence (O00481 30-513 R448A limits assumed) above, with W392A, A419R counted along it", "test": "Displacement of GDP-BODIPY from C-terminal 6His-tagged BTN3A1 W421A mutant (unknown origin) expressed in Escherichia coli BL21 (DE) measured after 60 mins by fluorescence polarization assay"}, "[8]": {"biological_target": "Butyrophilin subfamily 3 member A1 (Homo sapiens, UniProt O00481, R499A)", "sequence (O00481 30-513 R499A limits assumed)": "as the sequence (O00481 30-513 R448A limits assumed) above, with A419R, R470A counted along it", "test": "Displacement of GDP-BODIPY from C-terminal 6His-tagged BTN3A1 R499A mutant (unknown origin) expressed in Escherichia coli BL21 (DE) measured after 60 mins by fluorescence polarization assay"}, "[9]": {"biological_target": "T1, Butyrophilin subfamily 3 member A1", "test": "(§1) Activation of BTN3A1 in human PBMC-derived Vgamma9/Vdelta2 T cells assessed as induction of IL2-stimulated cell proliferation by measuring increase in CD3+ cells preincubated for 3 days followed by 11 days incubation post compound washout and subsequent IL2 stimulation for every 3 days measured after 14 days by flow cytometry", "assay_type": "cell-based"}, "[10]": {"test": "Drug uptake in human PBMC assessed as parent compound remaining at 10 uM measured after 24 hrs by UPLC-MS analysis", "assay_type": "ADME, cell-based", "details": "PBMC (peripheral blood mononuclear cells), read-out: Drug uptake", "procedure,_shortened": "(§2)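 Compound at 10 μM final was added to human PBMCs (1,000,000 cells/mL) suspended in T cell media and incubated. The supernatant was collected and stored at –20 °C, then analysed by UPLC-MS on a C18 column (25% to 80% acetonitrile over 8 min). The integrated molecular-ion signal is reported relative to t = 0.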"}, "[11]": {"biological_target": "T1, Butyrophilin subfamily 3 member A1", "test": "as §1, with “CD3+ cells at 10 uM preincubated for” for “CD3+ cells preincubated for”, “flow cytometry relative to control” for “flow cytometry”", "assay_type": "cell-based"}, "[12]": {"test": "Drug uptake in T cell media assessed as parent compound remaining at 10 uM measured after 48 hrs by UPLC-MS analysis", "procedure,_shortened": "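This was the cell-free control. Compound at 10 μM final was held in T cell media without PBMCs, and loss of the parent compound was followed over time. Supernatant was analysed by UPLC-MS on a C18 column (25% to 80% acetonitrile gradient over 8 min). The molecular-ion integral is expressed relative to t = 0.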"}, "[13]": {"test": "Drug uptake in human PBMC assessed as parent compound remaining at 10 uM measured after 6 hrs by UPLC-MS analysis", "assay_type": "ADME, cell-based", "details": "PBMC (peripheral blood mononuclear cells), read-out: Drug uptake", "procedure,_shortened": "as §2"}, "[14]": {"biological_target": "T1, Butyrophilin subfamily 3 member A1", "test": "as §1, with “CD3+ cells up to 100 uM preincubated for” for “CD3+ cells preincubated for”", "assay_type": "cell-based"}, "[15]": {"biological_target": "T1, Butyrophilin subfamily 3 member A1", "test": "as §1, with “CD3+ cells at 0.1 uM preincubated for” for “CD3+ cells preincubated for”, “flow cytometry relative to control” for “flow cytometry”", "assay_type": "cell-based"}},
  "note": "Active and inactive are the calls of the source. No cut-off for these calls is given here.",
  "data": [
    {"smiles": "C/C(=C\\CCP(=O)(O)OP(=O)(O)O)CO", "values": [
      {"measurement": "EC50", "setting": "[1]; read-out: EC50", "value": 2, "unit": "nM"},
      {"measurement": "IC50", "setting": "[2]", "value": 0.00787, "unit": "mM"},
      {"measurement": "IC50", "setting": "[3]", "value": 0.00787, "unit": "mM"}
    ]},
    {"smiles": "C/C(=C\\CCP(=O)(O)O)CO", "values": [
      {"measurement": "IC50", "setting": "[4]", "value": 3.93, "unit": "mM"},
      {"measurement": "IC50", "setting": "[5]", "value": 3.22, "unit": "mM"},
      {"measurement": "EC50", "setting": "[1]; read-out: EC50", "value": 3400, "unit": "nM"},
      {"measurement": "IC50", "setting": "[6]", "value": 3.39, "unit": "mM"},
      {"measurement": "IC50", "setting": "[7]", "value": 3.19, "unit": "mM"},
      {"measurement": "IC50", "setting": "[8]", "value": 3.83, "unit": "mM"},
      {"measurement": "IC50", "setting": "[2]", "value": 3.85, "unit": "mM"},
      {"measurement": "IC50", "setting": "[3]", "value": 2.56, "unit": "mM"}
    ]},
    {"smiles": "C/C(=C\\CCCCP(=O)(OCOC(=O)C(C)(C)C)OCOC(=O)C(C)(C)C)CO", "values": [
      {"measurement": "EC50", "setting": "[9]", "value": "Not Active"},
      {"measurement": "remaining at 24 h, 10 µM", "setting": "[10]", "value": "< 1", "unit": "%"},
      {"measurement": "Activity", "setting": "[11]", "value": 28.1, "unit": "%"},
      {"measurement": "EC50", "setting": "[1]", "value": "Not Active"},
      {"measurement": "Drug uptake", "setting": "[12]", "value": 44, "unit": "%"},
      {"measurement": "remaining at 6 h, 10 µM", "setting": "[13]", "value": 44, "unit": "%"},
      {"measurement": "Activity", "setting": "[14]", "value": "inactive"}
    ]},
    {"smiles": "O=P([O-])([O-])OP(=O)([O-])[O-].[Na+].[Na+].[Na+].[Na+]", "note": "[SODIUM PYROPHOSPHATE]", "values": [
      {"measurement": "EC50", "setting": "[1]", "value": "Not Active"}
    ]},
    {"smiles": "C/C(=C\\CCP(=O)(OCOC(=O)C(C)(C)C)OCOC(=O)C(C)(C)C)CO", "values": [
      {"measurement": "remaining at 24 h, 10 µM", "setting": "[10]", "value": "< 1", "unit": "%"},
      {"measurement": "Activity", "setting": "[15]", "value": "Active"},
      {"measurement": "EC50", "setting": "[1]; read-out: EC50", "value": 15, "unit": "nM"},
      {"measurement": "Drug uptake", "setting": "[12]", "value": 63, "unit": "%"},
      {"measurement": "remaining at 6 h, 10 µM", "setting": "[13]", "value": 58, "unit": "%"}
    ]},
    {"smiles": "C/C(=C\\COP(=O)(O)OP(=O)(O)O)CO", "values": [
      {"measurement": "Activity", "setting": "[15]", "value": 64, "unit": "%"}
    ]},
    {"smiles": "COP(=O)(CCCC/C=C(\\C)CO)OC", "values": [
      {"measurement": "Activity", "setting": "[14]", "value": "inactive"}
    ]},
    {"smiles": "C/C(=C\\CCP(=O)(CP(=O)(OCOC(=O)C(C)(C)C)OCOC(=O)C(C)(C)C)OCOC(=O)C(C)(C)C)CO", "note": "(centres undefined)", "values": [
      {"measurement": "EC50", "setting": "[1]; read-out: EC50", "value": "> 1000", "unit": "nM"}
    ]},
    {"smiles": "C/C(=C\\CCCCP(=O)([O-])[O-])CO.[Na+].[Na+]", "values": [
      {"measurement": "IC50", "setting": "[4]", "value": 4.62, "unit": "mM"},
      {"measurement": "EC50", "setting": "[9]", "value": "Not Active"},
      {"measurement": "IC50", "setting": "[5]", "value": 3.43, "unit": "mM"},
      {"measurement": "EC50", "setting": "[1]", "value": "Not Active"},
      {"measurement": "IC50", "setting": "[6]", "value": 5.35, "unit": "mM"},
      {"measurement": "IC50", "setting": "[7]", "value": 3.24, "unit": "mM"},
      {"measurement": "IC50", "setting": "[8]", "value": 3.72, "unit": "mM"},
      {"measurement": "IC50", "setting": "[2]", "value": 1.07, "unit": "mM"},
      {"measurement": "Activity", "setting": "[14]", "value": "inactive"}
    ]},
    {"smiles": "C/C(=C\\CCP(=O)(O)CP(=O)(O)O)CO", "values": [
      {"measurement": "EC50", "setting": "[1]; read-out: EC50", "value": "> 100000", "unit": "nM"},
      {"measurement": "IC50", "setting": "[3]", "value": 0.103, "unit": "mM"}
    ]},
    {"smiles": "CC(C)=CCCCCP(=O)(OCOC(=O)C(C)(C)C)OCOC(=O)C(C)(C)C", "values": [
      {"measurement": "Activity", "setting": "[14]", "value": "inactive"}
    ]}
  ]
}
